Data on one compound can be found in PMC3868989 (Pharmaceutical research, 2012).

≈ marks a conversion by molar mass, not a printed value.

The test system of data set [1] is pancreatic cancer cells BxPC-3. In words: MTT cell growth assay, BxPC-3. The settings on record: BxPC-3 cells, 72 h treatment. It is filed as cell-based. An outline of the steps: (§1)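 Cells grown at 37°C under humidified 5% CO2. BxPC-3 and MDA-MB-231 were in DMEM with 10% FBS, and PC3 was in RPMI with 10% FBS. Lines were STR-authenticated. Cells were seeded in 96-well plates and dosed 24 h after seeding. After 72 h, MTT 0.5 mg/ml was added for 2 h at 37°C. Medium was replaced with DMSO for 30 min at room temperature before reading absorbance. Eight replicate wells per treatment; each experiment run at least three times.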
On the technique in general: Tetrazolium assays rely on reduction of a dye to a coloured formazan, in cell work by metabolically active cells.

The conditions of data set [2]: pancreas of mice; cited from earlier work.
Data set [3] can be described thus: Pharmacokinetics and tissue distribution. Type of data set: in vivo. The settings on record: mice, single i.v. dose CDF 5.0 mg/mice, at 2 h. The method in brief:
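Female ICR-SCID mice, 8–10 weeks old, were starved overnight. Each received a single i.v. dose: test compound 5.0 mg/mouse, or its β-cyclodextrin 1:2 complex at 12.5 mg/mouse (5.0 mg equivalent). Vehicle was 1:1 ethanol/polysorbate 80 diluted tenfold with 5% glucose. About 200 μL blood was taken by cardiac puncture for serum. Pancreas was PBS-washed, blotted and weighed. Samples were stored at −80°C and quantified by validated LC-MS/MS.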

Data set [4] can be described thus: Phase solubility analysis. Type of data set: physicochemical. Conditions: in presence of β-cyclodextrin 0-20 mM, water, 30 ± 2°C, 72 h.
The test system of data set [5] is breast cancer cells MDA-MB-231. As to the kind of experiment: MTT cell growth assay, MDA-MB-231. The settings on record: MDA-MB-231 cells, 72 h treatment. Type of data set: cell-based. An outline of the steps:
as §1

Data set [6] can be described thus: Water solubility study of CDF and CDF-β-cyclodextrin complexes. It is filed as physicochemical. Conditions: distilled water, ambient temperature, shaken 2 h, UV 365 nm. An outline of the steps:
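The complex was made by kneading the components at 2:1 molar ratio in alcohol/water for 1 h. It was dried at 45°C for 24 h, powdered and sieved (#80). Excess test compound or complex was dispersed in 25 ml distilled water and shaken 2 h at ambient temperature to equilibrium. Solutions were passed through a 0.22-μm filter and diluted with methanol. Absorbance was read at 365 nm.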

Data set [7] has as its system prostate cancer cells PC3. As to the kind of experiment: MTT cell growth assay, PC3. Type of data set: cell-based. The settings on record: 72 h treatment. An outline of the steps: as §1

As a reminder, the IC50 is the concentration that inhibits the measured activity by half. Low readings indicate greater potency, high ones weaker potency. Consider `COc1cc(/C=C/C(=O)C(=Cc2ccc(F)c(F)c2)C(=O)/C=C/c2ccc(O)c(OC)c2)ccc1O` [CDF, 3,4-difluorobenzo curcumin], for which the figures for the half-maximal inhibitory concentration (IC50) in data set [1], in data set [5] and in data set [7] were 350 nM, 325 nM and 260 nM, respectively. In addition, in data set [2], the “levels in pancreas relative to curcumin” value is 10 times. For the same compound, in data set [3], the concentration in pancreas is reported as ~ 300 ng/g. Further, the concentration in serum in data set [3] was ~ 6 ng/ml. In addition, the “phase solubility diagram type” value in data set [4] was “AN type”. Further, in data set [6], the water solubility came out at 14 µg/mL (≈ 28.4 µM).
